The list is not random: actives were taken first. Their share in the collection is about 1.5%.
CAL PDZ FP-1 – CAL PDZ peptide-binding inhibitors, primary screen, biochemical, fluorescence polarization, Cer-tagged CAL PDZ, HTS. actives 0.02% (n = 330,000). Golgi-associated PDZ and coiled-coil motif-containing protein (Homo sapiens), Q9HD26. purified CAL PDZ, TMR-peptide fluorescence polarization, 1 h. inhibition, % at 20 µM;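 active = highest replicate inhibition of at least 40%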
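Material: tagged CAL PDZ domain; buffer or medium: 25 mM sodium phosphate pH 7.4, 150 mM NaCl, TCEP, IgG, Thesit; compound dosing: single point, 20 µM; schedule: 1 h incubation at room temperature before polarization reading; measured by: FP readout, S and P plane fluorescence; read-out basis: percent inhibition from loss of millipolarization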
LANA DNA inh – inhibitors of KSHV C-LANA binding to DNA, primary screen, biochemical, fluorescence polarization, FAM-LBS DNA, MBP-C-LANA, single point. AID 504423, 2011. actives 0.078% (n = 340,000). Kaposi's sarcoma herpesvirus LANA C-terminal domain (residues 932-1162) DNA binding. inhibition, % at 9 µM;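 active = highest replicate inhibition at or above 60% at 9 µM, even if other replicates fall short; inactive = all replicates below 60% inhibition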
CAL PDZ FP-2 – untagged CAL PDZ binding inhibitors, primary screen, biochemical, fluorescence polarization, HTS; purified CAL PDZ, TMR-peptide fluorescence polarization, 1 h; Golgi-associated PDZ and coiled-coil motif-containing protein (Homo sapiens), Q9HD26; actives 0.92% (n = 300,000); inhibition, % at 24.9 µM;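 active = mean inhibition of at least 30% with at least half of replicates also reaching 30%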
LANA-H2B inh – blockers of LANA interaction with H2A/H2B – biochemical, FP readout, HTS, primary screen | cell-free LANA-H2A/H2B peptide, fluorescence polarization | inhibition, % (test concentration not listed) | actives 0.6% (n = 320,000) | AID 2629, 2010; in the data active = inhibition mostly above about 10%, no sharp cut-off; inactive = mostly below about 6.7%
CaV13 ICDI inh – Disruptors of the CACNA1D IQ motif to Ca2+-dependent inactivation inhibitor domain association, primary screening, Förster resonance energy transfer in intact living …. actives 0.098% (n = 340,000). inhibition, % at 12.3 µM. HEK cells, CFP/YFP FRET ICDI-IQ, plate reader, 10 min; percent FRET-ratio fall versus neutral wells. AID 743397;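 active = mean replicate inhibition of at least 30% and at least 1% of replicates passing that level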
Keap1-Nrf2 PPI – Keap1-Nrf2 protein-protein interaction inhibitors, primary screen, biochemical, fluorescence polarization, single point. Kelch-like ECH-associated protein 1 (Homo sapiens), Q14145. Keap1 Kelch-Nrf2 peptide fluorescence polarization, 1536-well. inhibition, % at 9.4 µM. actives 0.15% (n = 340,000); in the data active = inhibition above about 12%;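 note: human Keap1 Kelch domain with fluorescein labeled Nrf2 9mer peptide probe; higher means more block of Keap1 binding to Nrf2 peptide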
Target sequence (Q14145 whole entry, looked up, the tested form may be a part): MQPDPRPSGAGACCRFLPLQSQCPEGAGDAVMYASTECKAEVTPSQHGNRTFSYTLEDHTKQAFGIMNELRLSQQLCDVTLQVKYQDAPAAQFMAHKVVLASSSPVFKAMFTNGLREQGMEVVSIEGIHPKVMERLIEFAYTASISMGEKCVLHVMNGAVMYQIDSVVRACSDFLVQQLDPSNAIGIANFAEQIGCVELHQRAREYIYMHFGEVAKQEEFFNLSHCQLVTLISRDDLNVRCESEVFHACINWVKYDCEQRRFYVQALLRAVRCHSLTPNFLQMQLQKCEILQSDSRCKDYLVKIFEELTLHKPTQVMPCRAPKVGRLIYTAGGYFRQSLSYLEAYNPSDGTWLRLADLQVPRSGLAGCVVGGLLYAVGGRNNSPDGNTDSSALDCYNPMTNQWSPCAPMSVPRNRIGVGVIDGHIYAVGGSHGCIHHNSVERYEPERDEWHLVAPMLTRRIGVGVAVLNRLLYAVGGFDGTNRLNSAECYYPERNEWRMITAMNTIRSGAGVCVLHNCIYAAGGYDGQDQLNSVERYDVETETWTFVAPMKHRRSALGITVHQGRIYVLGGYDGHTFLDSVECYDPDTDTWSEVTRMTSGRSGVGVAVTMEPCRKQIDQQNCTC
Each line names hits and unclear results; the compound was inactive in the other large screens.

Cc1ccccc1S(=O)(=O)N1[C@@H](c2ccc(Cl)cc2)C(C(=O)O)=CC[C@H]1c1ccc(Cl)cc1	LANA-H2B inh 60
CCN1/C(=C/C=C/c2oc3ccc(-c4ccccc4)cc3[n+]2CC)Oc2ccc(-c3ccccc3)cc21	CAL PDZ FP-2 36
O=C(Nc1ccnn1C1CCN(C2CCC2)CC1)c1ccccc1	CAL PDZ FP-2 68.6
O=C(CSc1nnc(-c2ccc(Cl)cc2Cl)n1C1CCCCC1)N1CCCC1	CAL PDZ FP-2 53
O=C(OCC(=O)N1CCN(C(=O)c2ccco2)CC1)c1cncc(Br)c1	CAL PDZ FP-2 35.5
COc1ccc(OC)c(-c2csc(N(Cc3ccco3)C(=O)c3cccs3)n2)c1	none
CCC(C)[C@H](NC(=O)C1CC(=O)N(c2ccc3c(c2)OCCO3)C1)C(=O)N1CCCCC1 (some centres undefined)	none
O=c1c2ccccc2n(CC(O)CN2CCCCC2)c2ccccc12 (centres undefined)	CaV13 ICDI inh active (no result: CAL PDZ FP-2)
CCc1ccccc1NC(=O)c1cnn(-c2ccccc2)c1C	CAL PDZ FP-2 75.3 (no result: CAL PDZ FP-1)
COC(=O)c1ccc(C2=NOC(C)(c3sc(-c4ccccc4)nc3C)C2)cc1 (centres undefined)	CAL PDZ FP-2 44.9
Cc1nn(-c2ccccc2)c(C)c1NC(=O)COC(=O)c1ccccc1	none
CN(C)c1c([N+](=O)[O-])cc(N2C(=O)C=CC2=O)cc1[N+](=O)[O-]	CAL PDZ FP-2 37 (no result: LANA-H2B inh, CaV13 ICDI inh)
Cc1ccccc1NC(=O)c1cnn(-c2ccccc2)c1C	none (no result: CAL PDZ FP-2)
O=C(COC(=O)c1cncc(Br)c1)NCc1ccccc1	none
Cc1noc(C)c1S(=O)(=O)N(C)C[C@H]1Oc2ccc(NC(=O)CCC(F)(F)F)cc2C(=O)N([C@H](C)CO)C[C@@H]1C	none
O=C(Nc1cccc(S(=O)(=O)N2CCOCC2)c1)c1ccccn1	CAL PDZ FP-2 75.3
CCCc1c(Cc2cccc(F)c2)ncn1Cc1cccc(-c2ccccc2)c1	none (no result: CAL PDZ FP-1, LANA DNA inh, CAL PDZ FP-2, LANA-H2B inh, Keap1-Nrf2 PPI)
COCCN(C(=O)c1ccco1)c1nnc(-c2ccc(OC)c(OC)c2)s1	none (no result: CAL PDZ FP-1)
CC(=O)c1ccc(OCc2cc(C(=O)NCCc3ccc(Cl)cc3)no2)cc1	CAL PDZ FP-2 68
Cc1nn(-c2ccccc2)c2c1C(c1ccc(F)cc1F)C(C#N)=C(N)O2 (centres undefined)	CAL PDZ FP-2 30
COc1ccc(NC(=O)CSc2nn3c(=O)c(C)nnc3s2)cc1	LANA-H2B inh 28 (no result: CaV13 ICDI inh)
Cc1ccc2c(c1)[C@H]1[C@H](CO2)[C@H](c2ccccc2)[C@]2(C)C(=O)Nc3cc(F)ccc3C(=O)N12	none
Cc1ccc(N(C)C(=O)CN(C)S(=O)(=O)c2ccc3c(c2)n(C)c(=O)c(=O)n3C)cc1	none
Cc1cc(Cl)c2oc(C(=O)N(C)Cc3ccon3)c(C)c2c1	none
CCOC(=O)Cc1nc2ccccc2n(CC#N)c1=O	CAL PDZ FP-2 76
Cc1ccc(C)c(OCC(O)CN2CCC(Cc3ccccc3)CC2)c1 (centres undefined)	CAL PDZ FP-2 37.1
Cc1ccc(N2C(=O)C3C(C(=O)c4ccccc4)=NN(c4ccccc4)C3C2=O)cc1 (centres undefined)	none (no result: LANA-H2B inh)
Cc1cc2c(c(=O)o1)[C@@]1(C(=O)N(C)c3ccccc31)C1=C(CC(C)(C)CC1=O)O2	none (no result: CAL PDZ FP-1, LANA DNA inh, CAL PDZ FP-2, LANA-H2B inh, Keap1-Nrf2 PPI)
O=C(CSc1nnc(-c2ccccc2F)n1C1CCCCC1)N1CCCC1	none

Source: PubChem
